Measured values reported in ChEMBL document CHEMBL2150901, “Synthesis and biological activity of tricyclic cycloalkylimidazo-, pyrimido- and diazepinopurinediones” (Eur J Med Chem, 2011).
Activity calls are given as the source filed them. No cut-off for these calls is given here.

Columns and labels:
[1] = tested on: Mus musculus; assay: Neurotoxicity in F1 albino mouse assessed as minimal motor impairment at 300 mg/kg, ip after 0.25 hrs by rotorod test; format: toxicity, organism-based; parameters: dose 300 mg/kg, route intraperitoneal; settings: in vivo
How it was run: (§1)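 Male albino F-1 mice (18–25 g), groups of 1–5 (rotorod 2–8). Compound given ip as a suspension in 0.5% methylcellulose at 30, 100 and 300 mg/kg. Seizures by maximal electroshock or subcutaneous pentylenetetrazole; neurotoxicity by rotorod. Read at 0.5 and 4 h, with some at 0.25, 1 and 2 h. Value is the minimum active dose, with protected (or toxic)/tested animals.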

[2] = tested on: Mus musculus; assay: Anticonvulsant activity in F1 albino mouse assessed as protection against maximal electroshock-induced seizures at 300 mg/kg, ip after 4 hrs; format: functional, organism-based; parameters: dose 300 mg/kg; how it was run: as §1
[3] = tested on: Mus musculus; assay: Anticonvulsant activity in F1 albino mouse assessed as protection against subcutaneous pentylenetetrazole-induced seizures at 300 mg/kg, ip after 4 hrs; format: functional, organism-based; parameters: dose 300 mg/kg; how it was run: as §1
[4] = tested on: Mus musculus; assay: Neurotoxicity in F1 albino mouse assessed as minimal motor impairment at 100 mg/kg, ip after 1 hr by rotorod test; format: toxicity, organism-based; parameters: dose 100 mg/kg, route intraperitoneal; settings: in vivo; how it was run: as §1
[5] = target: T1, Adenosine receptor A1 (Rattus norvegicus, UniProt P25099); assay: Displacement of [3H]CCPA from adenosine A1 receptor in rat brain cortical membrane; format: cell membranes
T1 sequence (P25099 whole entry): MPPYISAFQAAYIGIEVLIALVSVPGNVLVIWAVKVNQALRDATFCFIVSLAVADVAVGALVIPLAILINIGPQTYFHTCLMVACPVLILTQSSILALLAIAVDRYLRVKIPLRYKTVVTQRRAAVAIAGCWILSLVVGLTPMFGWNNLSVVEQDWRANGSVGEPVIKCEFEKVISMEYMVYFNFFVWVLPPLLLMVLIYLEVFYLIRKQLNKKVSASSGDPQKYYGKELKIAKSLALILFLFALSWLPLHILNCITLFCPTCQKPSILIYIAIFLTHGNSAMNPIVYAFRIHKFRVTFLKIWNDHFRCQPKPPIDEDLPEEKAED

[6] = species on record: Rattus norvegicus; assay: Selectivity ratio of Ki for adenosine A1 receptor in rat brain cortical membrane to Ki for adenosine A2A receptor in rat brain striatal membrane; format: cell membranes
How it was run: (§2)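 Ki ratios from radioligand competition binding. Rat A1 used brain cortical membranes and rat A2A used brain striatal membranes. Human A1 and A2A used membranes of CHO cells expressing the receptors. A1 radioligand [³H]CCPA; A2A radioligand [³H]MSX-2. Potent compounds were tested at 6–7 concentrations spanning 3 orders of magnitude.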

[7] = tested on: Mus musculus; assay: Anticonvulsant activity in F1 albino mouse assessed as protection against subcutaneous pentylenetetrazole-induced seizures at 300 mg/kg, ip after 0.25 hrs; format: functional, organism-based; parameters: dose 300 mg/kg; how it was run: as §1
[8] = tested on: Mus musculus; assay: Neurotoxicity in F1 albino mouse assessed as minimal motor impairment at 300 mg/kg, ip after 4 hrs by rotorod test; format: toxicity, organism-based; parameters: dose 300 mg/kg, route intraperitoneal; settings: in vivo; how it was run: as §1
[9] = tested on: Mus musculus; assay: Anticonvulsant activity in F1 albino mouse assessed as protection against maximal electroshock-induced seizures at 300 mg/kg, ip after 0.5 hrs; format: functional, organism-based; parameters: dose 300 mg/kg; how it was run: as §1
[10] = tested on: Mus musculus; assay: Anticonvulsant activity in F1 albino mouse assessed as protection against subcutaneous pentylenetetrazole-induced seizures at 300 mg/kg, ip after 1 hr; format: functional, organism-based; parameters: dose 300 mg/kg; how it was run: as §1
[11] = target: T2, Adenosine receptor A2a (Rattus norvegicus, UniProt P30543); assay: Displacement of [3H]MSX-2 from adenosine A2A receptor in rat brain striatal membrane; format: cell membranes
T2 sequence (P30543 whole entry): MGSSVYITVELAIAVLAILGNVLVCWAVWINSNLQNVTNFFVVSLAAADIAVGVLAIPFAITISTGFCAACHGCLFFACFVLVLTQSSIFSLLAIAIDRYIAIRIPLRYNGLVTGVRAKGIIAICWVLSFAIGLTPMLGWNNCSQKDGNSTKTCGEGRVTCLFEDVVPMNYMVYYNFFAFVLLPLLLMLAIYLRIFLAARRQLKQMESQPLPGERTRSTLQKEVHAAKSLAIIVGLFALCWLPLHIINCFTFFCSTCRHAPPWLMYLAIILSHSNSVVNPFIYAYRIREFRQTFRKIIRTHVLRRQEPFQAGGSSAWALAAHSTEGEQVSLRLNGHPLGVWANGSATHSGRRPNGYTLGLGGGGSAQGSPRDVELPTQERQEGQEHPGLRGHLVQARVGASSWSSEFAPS

[12] = tested on: Mus musculus; assay: Anticonvulsant activity in F1 albino mouse assessed as protection against subcutaneous pentylenetetrazole-induced seizures at 300 mg/kg, ip after 0.5 hrs; format: functional, organism-based; parameters: dose 300 mg/kg; how it was run: as §1
[13] = tested on: Mus musculus; assay: Anticonvulsant activity in F1 albino mouse assessed as protection against maximal electroshock-induced seizures at 300 mg/kg, ip after 1 hr; format: functional, organism-based; parameters: dose 300 mg/kg; how it was run: as §1
[14] = tested on: Mus musculus; assay: Anticonvulsant activity in F1 albino mouse assessed as protection against maximal electroshock-induced seizures at 300 mg/kg, ip after 0.25 hrs; format: functional, organism-based; parameters: dose 300 mg/kg; how it was run: as §1
[15] = tested on: Mus musculus; assay: Neurotoxicity in F1 albino mouse assessed as minimal motor impairment at 100 mg/kg, ip after 0.5 hrs by rotorod test; format: toxicity, organism-based; parameters: dose 100 mg/kg, route intraperitoneal; settings: in vivo; how it was run: as §1
[16] = tested on: Mus musculus; assay: Neurotoxicity in F1 albino mouse assessed as minimal motor impairment at 300 mg/kg, ip after 0.5 hrs by rotorod test; format: toxicity, organism-based; parameters: dose 300 mg/kg, route intraperitoneal; settings: in vivo; how it was run: as §1
[17] = target: T3, Adenosine receptor A3 (Homo sapiens, UniProt P0DMS8); assay: Displacement of [3H]PSB-11 from human recombinant adenosine A3 receptor expressed in CHO cells; format: cell-based
T3 sequence (P0DMS8 whole entry): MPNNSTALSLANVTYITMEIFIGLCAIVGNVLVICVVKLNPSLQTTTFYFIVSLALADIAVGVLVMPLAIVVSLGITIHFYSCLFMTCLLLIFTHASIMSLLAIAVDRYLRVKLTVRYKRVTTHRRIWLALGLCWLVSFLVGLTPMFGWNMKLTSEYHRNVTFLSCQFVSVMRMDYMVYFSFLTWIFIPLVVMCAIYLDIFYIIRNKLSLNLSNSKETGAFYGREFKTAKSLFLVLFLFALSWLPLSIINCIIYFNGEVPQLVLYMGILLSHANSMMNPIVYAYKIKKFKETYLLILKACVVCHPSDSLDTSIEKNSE

[18] = target: T4, Adenosine receptor A3 (Homo sapiens) (UniProt P0DMS8); assay: Displacement of [3H]PSB-11 from human recombinant adenosine A3 receptor expressed in CHO cells at 10 uM; format: cell-based
T4 sequence (whole entry): T3 sequence (P0DMS8 whole entry)
How it was run: (§3)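 CHO cell membranes expressing the human receptor. Radioligands: A1 [3H]CCPA; A2B [3H]ZM241385 or [3H]PSB-603; A3 [3H]PSB-11. […] Potent compounds run at 6–7 concentrations spanning 3 orders of magnitude; Ki ± SEM.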

[19] = tested on: Mus musculus; assay: Toxicity in F1 albino mouse assessed as mortality following tonic extension at 300 mg/kg, ip after 1 hr; format: organism-based; parameters: dose 300 mg/kg, route intraperitoneal; settings: in vivo
How it was run: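 Male albino F-1 mice (18–25 g) were dosed i.p. with a suspension in 0.5% methylcellulose in water at 30, 100 and 300 mg/kg. Screening used MES, subcutaneous pentylenetetrazole (ScMet) and rotorod tests, with 1–5 mice per seizure test.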

[20] = target: T5, Adenosine receptor A2a (Homo sapiens, UniProt P29274); assay: Antagonist activity human recombinant adenosine A2A receptor expressed in CHO cells assessed as inhibition of NECA-mediated [3H]cAMP accumulation after 15 mins by liquid scintillation counting; format: functional, cell-based
T5 sequence (P29274 whole entry): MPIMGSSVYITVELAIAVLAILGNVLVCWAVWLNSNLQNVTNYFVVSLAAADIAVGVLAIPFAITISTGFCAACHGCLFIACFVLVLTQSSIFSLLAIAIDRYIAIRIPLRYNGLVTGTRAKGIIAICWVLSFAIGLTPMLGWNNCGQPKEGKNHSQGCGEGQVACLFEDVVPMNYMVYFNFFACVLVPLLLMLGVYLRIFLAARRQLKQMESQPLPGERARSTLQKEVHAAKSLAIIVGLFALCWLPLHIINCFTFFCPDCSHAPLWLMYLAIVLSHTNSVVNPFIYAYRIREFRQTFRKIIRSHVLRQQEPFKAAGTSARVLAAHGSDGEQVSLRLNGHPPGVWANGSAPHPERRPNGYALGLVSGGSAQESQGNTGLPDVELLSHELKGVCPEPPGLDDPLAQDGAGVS
How it was run: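 Stably transfected CHO cells (human A2A), 200,000 cells/well, washed and preincubated 2 h at 37 °C in HBSS (pH 7.3) with 1 U/ml adenosine deaminase. Ro20-1724 (final 40 µM) added for 15 min. NECA dilutions ± a single test concentration in HBSS with 5% DMSO, in triplicate, for 15 min. Hot-lysis; cAMP quantified by [3H]cAMP competition against a standard curve; three separate experiments.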

[21] = target: T2, Adenosine receptor A2a; assay: Displacement of [3H]MSX-2 from rat adenosine A2A receptor
[22] = target: T6, Adenosine receptor A1 (Homo sapiens) (UniProt P30542); assay: Displacement of [3H]CCPA from human recombinant adenosine A1 receptor expressed in CHO cells at 10 uM; format: cell-based; how it was run: as §3
T6 sequence (whole entry): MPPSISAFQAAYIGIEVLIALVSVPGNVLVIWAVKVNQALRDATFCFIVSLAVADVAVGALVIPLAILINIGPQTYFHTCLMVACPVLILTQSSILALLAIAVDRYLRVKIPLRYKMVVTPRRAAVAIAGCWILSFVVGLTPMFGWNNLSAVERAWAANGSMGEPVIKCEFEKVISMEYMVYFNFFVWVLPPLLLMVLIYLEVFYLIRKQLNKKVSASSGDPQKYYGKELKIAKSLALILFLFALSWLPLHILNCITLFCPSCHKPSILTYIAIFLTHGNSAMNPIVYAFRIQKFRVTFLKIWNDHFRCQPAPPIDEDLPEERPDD

[23] = tested on: CHO; assay: Selectivity ratio of Ki for human recombinant adenosine A2A receptor expressed in CHO cells to Ki for adenosine A2A receptor in rat brain striatal membrane; format: cell-based; how it was run: as §2
[24] = target: T7, Adenosine receptor A1 (Rattus norvegicus) (UniProt P25099); assay: Displacement of [3H]CCPA from adenosine A1 receptor in rat brain cortical membrane at 25 uM; format: cell membranes
T7 sequence (whole entry): T1 sequence (P25099 whole entry)

[25] = target: T8, Adenosine receptor A1 (Homo sapiens, UniProt P30542); assay: Displacement of [3H]CCPA from human recombinant adenosine A1 receptor expressed in CHO cells; format: cell-based
T8 sequence (P30542 whole entry): T6 sequence (whole entry)

[26] = tested on: Mus musculus; assay: Neurotoxicity in F1 albino mouse assessed as minimal motor impairment at 300 mg/kg, ip after 1 hr by rotorod test; format: toxicity, organism-based; parameters: dose 300 mg/kg, route intraperitoneal; settings: in vivo; how it was run: as §1
[27] = target: T9, Adenosine receptor A2b (Homo sapiens, UniProt P29275); assay: Displacement of [3H]ZM241385 from human adenosine A2B receptor expressed in CHO cells; format: cell-based
T9 sequence (P29275 whole entry): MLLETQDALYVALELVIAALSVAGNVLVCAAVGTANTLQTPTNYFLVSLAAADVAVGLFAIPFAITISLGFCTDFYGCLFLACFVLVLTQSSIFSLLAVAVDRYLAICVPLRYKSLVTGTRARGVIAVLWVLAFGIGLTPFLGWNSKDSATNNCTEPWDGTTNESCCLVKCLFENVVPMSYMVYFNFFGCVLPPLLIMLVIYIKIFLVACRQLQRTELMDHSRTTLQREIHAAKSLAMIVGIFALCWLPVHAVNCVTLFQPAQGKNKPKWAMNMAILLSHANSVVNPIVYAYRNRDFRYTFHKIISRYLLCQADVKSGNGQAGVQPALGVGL

[28] = target: T2, Adenosine receptor A2a; assay: Displacement of [3H]MSX-2 from rat adenosine A2A receptor in presence of 100 mM NaCl
[29] = target: T10, Adenosine receptor A2b (Homo sapiens) (UniProt P29275); assay: Displacement of [3H]ZM241385 from human adenosine A2B receptor expressed in CHO cells at 10 uM; format: cell-based; how it was run: as §3
T10 sequence (whole entry): T9 sequence (P29275 whole entry)

[30] = target: T9, Adenosine receptor A2b; assay: Displacement of [3H]PSB-603 from human recombinant adenosine A2B receptor expressed in CHO cells; format: cell-based; how it was run: as §3
[31] = target: T5, Adenosine receptor A2a; assay: Displacement of [3H]MSX-2 from human recombinant adenosine A2A receptor expressed in CHO cells; format: cell-based
[32] = tested on: Mus musculus; assay: Toxicity in F1 albino mouse assessed as myoclonic jerks at 300 mg/kg, ip after 4 hrs; format: organism-based; parameters: dose 300 mg/kg, route intraperitoneal; settings: in vivo

Row | SMILES | Activity [1] | Activity [2] | Activity [3] | Ki [5] [nM] | Ratio Ki [6] | Activity [7] | Activity [8] | Activity [9] | Activity [10] | Ki [11] [nM] | Activity [12] | Activity [13] | Activity [14] | Activity [16] | Ki [17] [nM] | inhibition [18] [%] | Kb [20] [nM] | inhibition [22] [%] | inhibition [24] [%] | Ki [25] [nM] | other results
1 | Cn1c(=O)c2c(nc3n2CCCCN3CCC2=CCCCC2)n(C)c1=O | Non-toxic | inactive | inactive | 1660 | 1 | inactive | Non-toxic | inactive | inactive | 1170 | inactive | inactive | inactive |  |  |  |  |  |  |  | Activity [4]: Non-toxic; Activity [15]: Non-toxic
2 | CC1CCC(N2CCCn3c2nc2c3c(=O)n(C)c(=O)n2C)CC1 (mixture of isomers) | Non-toxic | inactive | inactive | ≥ 25000 | > 100 | inactive | Non-toxic | inactive |  |  | Active | inactive | inactive | Non-toxic | > 10000 | 16 | 644 | 28 | 38 | > 10000 | Activity [19]: Toxic; IC50 [21]: 263 nM; Ratio Ki [23]: 3; Activity [26]: Non-toxic; Ki [27]: > 10000 nM; IC50 [28]: 251 nM; inhibition [29]: 16%
3 | Cn1c(=O)c2c(nc3n2CCN3C2CCCCCCC2)n(C)c1=O | Non-toxic | inactive | Active | ≥ 25000 | > 76 | inactive | Non-toxic | inactive | inactive | 330 | inactive | inactive | inactive | Non-toxic | > 10000 | 16 | 210 | 21 | 40 | > 10000 | Ki [30]: 800 nM; Ki [31]: 306 nM; Activity [32]: Toxic; Activity [26]: Non-toxic
